From ChEMBL document CHEMBL4257471, “Orthoester functionalized N-guanidino derivatives of 1,5-dideoxy-1,5-imino-d-xylitol as pH-responsive inhibitors of β-glucocerebrosidase” (Medchemcomm, 2017)
Where a chain is given by its changes, count along the chain named. Calls of active or inactive are those of the source. The calls are words filed in the database; no cut-off is given here.

How the values were obtained:
[1] = Inhibition of yeast alpha-glucosidase pre-incubated for 5 mins followed by p-nitrophenyl-alpha-D-glucopyranoside substrate addition and measured after 30 mins by spectrophotometric assay; design: species or system Saccharomyces cerevisiae
Summary of the method: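 Enzyme at 0.05 U mL⁻¹; p-nitrophenyl-α-D-glucopyranoside substrate at 0.7 mM final in 100 mM sodium phosphate, pH 7.2. IC50 values in μM averaged from triple independent duplicate analysis.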

Alpha-galactosidase = Alpha-galactosidase (Coffea arabica, UniProt Q42656); assay: Inhibition of green coffee beans alpha-galactosidase pre-incubated for 5 mins followed by p-nitrophenyl-alpha-D-galactopyranoside substrate addition and measured after 30 mins by spectrophotometric assay
Chain of Alpha-galactosidase (Q42656 whole entry): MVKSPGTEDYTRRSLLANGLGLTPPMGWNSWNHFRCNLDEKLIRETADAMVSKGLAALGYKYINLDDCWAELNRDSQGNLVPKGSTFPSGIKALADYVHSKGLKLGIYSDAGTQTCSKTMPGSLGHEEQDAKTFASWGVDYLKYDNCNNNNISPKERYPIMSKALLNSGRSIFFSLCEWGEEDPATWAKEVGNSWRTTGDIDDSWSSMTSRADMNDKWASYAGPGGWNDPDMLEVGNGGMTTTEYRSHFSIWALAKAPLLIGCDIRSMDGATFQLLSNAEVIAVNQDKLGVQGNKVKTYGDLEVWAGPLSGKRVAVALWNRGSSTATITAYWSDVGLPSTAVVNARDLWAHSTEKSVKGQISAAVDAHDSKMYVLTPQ
Summary of the method: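 Enzyme at 0.05 U mL⁻¹ with p-nitrophenyl-α-D-galactopyranoside, 0.7 mM final, in sodium phosphate buffer (100 mM, pH 6.8). IC50 values in μM are averages of triple independent duplicate runs.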

[2] = Inhibition of almond beta-glucosidase pre-incubated for 5 mins followed by p-nitrophenyl-beta-D-glucopyranoside substrate addition and measured after 30 mins by spectrophotometric assay; design: species or system Prunus dulcis
Summary of the method: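 Enzyme at 0.05 U mL⁻¹ with p-nitrophenyl-β-D-glucopyranoside, 0.7 mM final, in 100 mM sodium acetate, pH 5.0. IC50 values in μM are means of triple independent duplicate analyses.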

Beta-galactosidase = target: T1, Beta-galactosidase (Bos taurus, UniProt Q58D55); assay: Inhibition of bovine liver beta-galactosidase pre-incubated for 5 mins followed by p-nitrophenyl-beta-D-galactopyranoside substrate addition and measured after 30 mins by spectrophotometric assay
T1 sequence (Q58D55 whole entry): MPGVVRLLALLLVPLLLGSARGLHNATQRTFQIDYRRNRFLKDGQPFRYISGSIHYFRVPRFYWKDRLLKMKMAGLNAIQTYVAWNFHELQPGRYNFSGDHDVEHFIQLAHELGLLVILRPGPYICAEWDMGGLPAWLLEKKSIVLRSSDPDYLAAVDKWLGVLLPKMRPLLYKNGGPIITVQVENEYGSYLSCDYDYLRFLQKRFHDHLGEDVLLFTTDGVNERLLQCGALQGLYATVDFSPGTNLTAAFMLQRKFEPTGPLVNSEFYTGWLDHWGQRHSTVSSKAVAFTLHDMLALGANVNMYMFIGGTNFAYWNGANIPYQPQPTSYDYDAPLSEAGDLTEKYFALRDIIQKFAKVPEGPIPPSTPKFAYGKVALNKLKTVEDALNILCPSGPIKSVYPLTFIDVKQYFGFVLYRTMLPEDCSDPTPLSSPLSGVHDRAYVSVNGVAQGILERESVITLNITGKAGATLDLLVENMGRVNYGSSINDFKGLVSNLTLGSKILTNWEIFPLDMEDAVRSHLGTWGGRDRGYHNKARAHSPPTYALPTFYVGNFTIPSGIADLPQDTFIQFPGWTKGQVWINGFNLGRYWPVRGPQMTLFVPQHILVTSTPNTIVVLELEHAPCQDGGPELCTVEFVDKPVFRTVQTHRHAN
Summary of the method: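 Enzyme at 0.05 U mL⁻¹; p-nitrophenyl-β-D-galactopyranoside substrate, 0.7 mM final, in 100 mM sodium phosphate buffer, pH 7.2. IC50 values in μM from triple independent duplicate analysis.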

[3] = Inhibition of Penicillium decumbens naringinase pre-incubated for 5 mins followed by p-nitrophenyl-beta-D-glucopyranoside substrate addition and measured after 30 mins by spectrophotometric assay
Summary of the method: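 Enzyme at 0.06 U mL⁻¹; substrate p-nitrophenyl-β-D-glucopyranoside at 0.7 mM final in 100 mM sodium acetate buffer, pH 5.0. IC50 values in μM, averaged from triple independent duplicate runs.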

Galactocerebrosidase = target: T2, Galactocerebrosidase (Homo sapiens, UniProt P54803); assay: Inhibition of recombinant human GALC at pH 5.2 pre-incubated for 10 mins followed by 4-methylumbelliferyl-beta-D-galactopyranoside substrate addition and measured after 20 mins by fluorescence assay
T2 sequence (P54803 whole entry): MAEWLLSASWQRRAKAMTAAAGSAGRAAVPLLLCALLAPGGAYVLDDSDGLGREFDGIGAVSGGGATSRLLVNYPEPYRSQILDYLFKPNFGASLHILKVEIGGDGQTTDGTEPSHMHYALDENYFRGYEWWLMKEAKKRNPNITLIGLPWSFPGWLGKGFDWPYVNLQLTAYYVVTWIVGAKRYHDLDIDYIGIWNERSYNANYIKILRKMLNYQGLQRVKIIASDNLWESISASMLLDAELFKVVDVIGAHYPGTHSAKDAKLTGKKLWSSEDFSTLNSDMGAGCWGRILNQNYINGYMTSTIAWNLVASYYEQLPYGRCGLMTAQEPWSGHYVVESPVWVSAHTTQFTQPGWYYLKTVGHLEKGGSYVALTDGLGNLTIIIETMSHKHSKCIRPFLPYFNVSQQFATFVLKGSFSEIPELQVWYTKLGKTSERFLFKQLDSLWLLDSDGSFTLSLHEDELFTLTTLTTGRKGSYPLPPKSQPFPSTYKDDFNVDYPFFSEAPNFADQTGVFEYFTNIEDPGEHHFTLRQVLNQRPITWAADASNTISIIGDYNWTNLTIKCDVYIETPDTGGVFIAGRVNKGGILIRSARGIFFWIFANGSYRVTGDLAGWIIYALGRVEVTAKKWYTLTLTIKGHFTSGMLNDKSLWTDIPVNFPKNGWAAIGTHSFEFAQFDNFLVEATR
Summary of the method: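 Human recombinant enzyme assayed with 4-methylumbelliferyl-β-D-galactopyranoside substrate. IC50 values in μM, averaged from triple independent duplicate analysis.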

[4] = target: T3, Lysosomal acid glucosylceramidase (Homo sapiens, UniProt P04062); assay: Inhibition of recombinant human GBA pre-incubated for 30 mins followed by 4-methylumbelliferyl-beta-D-glucopyranoside substrate addition and measured after 10 mins using compound incubated at pH 7 buffer for 24 hrs prior to test by fluorescence assay
T3 sequence (P04062 whole entry): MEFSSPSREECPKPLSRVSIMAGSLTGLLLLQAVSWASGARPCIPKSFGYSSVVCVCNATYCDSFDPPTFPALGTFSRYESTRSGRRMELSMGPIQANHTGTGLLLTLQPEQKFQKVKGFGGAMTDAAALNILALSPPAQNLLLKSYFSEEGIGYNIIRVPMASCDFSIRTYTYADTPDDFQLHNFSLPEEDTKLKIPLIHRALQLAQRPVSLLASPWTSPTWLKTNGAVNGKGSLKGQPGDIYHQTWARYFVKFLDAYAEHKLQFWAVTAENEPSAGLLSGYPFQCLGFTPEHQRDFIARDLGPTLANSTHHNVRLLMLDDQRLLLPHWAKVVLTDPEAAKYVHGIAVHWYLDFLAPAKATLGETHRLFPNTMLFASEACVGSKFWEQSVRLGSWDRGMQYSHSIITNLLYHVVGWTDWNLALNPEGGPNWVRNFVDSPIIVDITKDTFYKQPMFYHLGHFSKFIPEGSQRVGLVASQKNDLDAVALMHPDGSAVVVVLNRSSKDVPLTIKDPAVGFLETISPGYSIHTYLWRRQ

[5] = target: T3, Lysosomal acid glucosylceramidase; assay: Inhibition of recombinant human GBA pre-incubated for 30 mins followed by 4-methylumbelliferyl-beta-D-glucopyranoside substrate addition and measured after 10 mins using compound incubated at pH 5.2 for 24 hrs prior to test by fluorescence assay
[6] = Drug degradation in aqueous solution at room temperature after 6 days; assay type: physicochemical; conditions: read-out: Drug degradation
[7] = system: T4, Lysosomal acid glucosylceramidase (Homo sapiens), P04062 [N409S]; assay: Chaperone activity at GBA N370S mutant in Gaucher disease patient-derived fibroblasts assessed as restoration of enzyme activity at 1 to 10000 nM after 4 days by 4-methylumbelliferyl-beta-D-glucopyranoside substrate based fluorescence assay
T4 sequence (whole entry): T3 sequence (P04062 whole entry) with N409S

[8] = system: T5, Lysosomal acid glucosylceramidase (Homo sapiens), P04062 [L483P]; assay: Chaperone activity at GBA L444P mutant in Gaucher disease patient-derived fibroblasts assessed as restoration of enzyme activity at 1 to 10000 nM after 4 days by 4-methylumbelliferyl-beta-D-glucopyranoside substrate based fluorescence assay
T5 sequence (whole entry): T3 sequence (P04062 whole entry) with L483P

| Structure (SMILES) | IC50 [1] [µM] | IC50 (Alpha-galactosidase) [µM] | IC50 [2] [µM] | IC50 (Beta-galactosidase) [µM] | IC50 [3] [µM] | IC50 (Galactocerebrosidase) [µM] | IC50 [4] [µM] | IC50 [5] [µM] | degraded at 144 h [6] [%] | Activity [7] | Activity [8] |
| --- | --- | --- | --- | --- | --- | --- | --- | --- | --- | --- | --- |
| CCCCCCCCCN1C[C@H](O)[C@@H](O)[C@H](O)[C@H]1CO | > 30 | > 30 | > 30 | > 30 | 0.085 | > 30 |  |  |  |  |  |
| CCCCOC1OCC(CNC(=N)N2C[C@@H](O)[C@H](O)[C@@H](O)C2)O1 (stereo partly drawn) | > 30 | > 30 | 19.2 | > 30 | > 30 | > 30 | 2.56 | > 30 | < 3 | Active |  |
| CCCCCCCCOC1OCC(CNC(=N)N2C[C@@H](O)[C@H](O)[C@@H](O)C2)O1 (stereo partly drawn) | > 30 | > 30 | 14.6 | > 30 | > 30 | > 30 | 0.025 | > 30 | < 3 | Active | inactive |
| OC[C@H]1CNC[C@@H](O)[C@@H]1O |  |  |  |  |  |  |  |  |  | Active |  |
